# Reference: PubChem BioAssay
# The source made the active and inactive calls.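 The calls were made as follows, unless noted: active = GFP response above 150% of the DMSO level; inconclusive = fewer than 70 events counted for a yeast strain; inactive = the rest.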
# Columns and labels:
# [1] = RPL19A-GFP modulators, yeast TOR pathway, confirmation, cell-based, S. cerevisiae, flow cytometry, cherry picks, mother/daughter gates (AID 2270;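 active = GFP response below 50% of the DMSO control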); conditions: S. cerevisiae RPL19A-GFP strain, 3 h, at 10 µM, stronger effect = lower value, 100 = same GFP as DMSO wells
# [2] = LAP4-GFP expression modulators in yeast, confirmation, cell-based, cherry picks, flow cytometry, mother/daughter gates (AID 2271;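 active = GFP response above 150% of the DMSO control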;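 also: ratio of sample to DMSO plate mean so 100% equals DMSO level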); conditions: S. cerevisiae LAP4-GFP strain, 3 h, at 10 µM, stronger effect = higher value, 100 means same as DMSO control
# How it was run: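 System: Alexa 633-stained baker's yeast GFP-fusion strain; quantity: 0.2 OD600 cells; timing: compound exposure 3 h at 30 °C, end-over-end rotation; detection: HT flow cytometry, GFP fluorescence channel; measure: per-gate (all, mother, daughter) GFP response vs DMSO; control set: DMSO-only negative wells, rapamycin 400 ng/mL positive wells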
# [3] = modulators of MEP2-GFP levels in yeast, confirmation, S. cerevisiae, flow cytometry GFP, cherry picks (AID 2272;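 active = GFP response above 150% of the DMSO control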;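 also: ratio of well signal to plate DMSO mean so 100% equals DMSO level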); conditions: S. cerevisiae MEP2-GFP strain, 3 h, at 10 µM, stronger effect = higher value
# [4] = AGP1-GFP expression modulators, hit retest, confirmation, cell-based, flow cytometry, S. cerevisiae, cherry picks (AID 2273);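 also: median GFP channel fluorescence over the whole cell population gate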; conditions: S. cerevisiae AGP1-GFP strain, 3 h, at 10 µM
# [5] = modulators of CIT2-GFP expression in yeast, confirmation, S. cerevisiae, GFP fusion, cherry picks, mother/daughter gates (AID 2274); conditions: S. cerevisiae CIT2-GFP strain, flow cytometry, 3 h, at 10 µM, stronger effect = higher value
# [6] = measured here: daughter cell gate
# [7] = measured here: mother cell gate
# [8] = measured here: daughter cell gate response
# [9] = measured here: mother cell gate response
SMILES,GFP response vs DMSO [1],"GFP response vs DMSO [1, 6]","GFP response vs DMSO [1, 7]",GFP response relative to DMSO [2],"GFP response relative to DMSO [2, 8]","GFP response relative to DMSO [2, 9]",GFP response vs DMSO [3],"GFP response, % of DMSO [4]","GFP response, % of DMSO [5]","GFP response, % of DMSO [5, 6]","GFP response, % of DMSO [5, 7]"
CC(Oc1ccc(Cl)cc1)C(=O)NNC(=S)NC(=O)c1ccco1 (stereo not drawn),99.6% (inactive),97.1%,97.2%,227% (active),112%,205%,128% (inactive),115% (inactive),106% (inactive),88.4%,93.2%
CCOc1ccc(/C=C/C(=O)c2c(O)cc(C)oc2=O)cc1,95.1% (inactive),96.1%,94.6%,120% (inactive),113%,126%,106% (inactive),107% (inactive),93.1% (inactive),94%,92.6%
CCCN(Cc1nnc(-c2ccccc2Cl)o1)C(=O)c1cc([N+](=O)[O-])cc([N+](=O)[O-])c1,97.3% (inactive),98.4%,96.1%,97.7% (inactive),96%,98.4%,101% (inactive),98.6% (inactive),94.4% (inactive),94%,94.9%
Cc1cc(NC(=O)c2ccc3c(c2)OCCO3)ccc1NC(=O)c1cc2ccccc2o1,97.6% (inactive),99.5%,96.5%,89.4% (inactive),89.8%,91.3%,103% (inactive),93.2% (inactive),95.8% (inactive),97.6%,97.1%
C(=N\Nc1nc(-c2cccnc2)nc2ccccc12)/c1ccccc1,101% (inactive),101%,102%,99.2% (inactive),99.2%,98.3%,102% (inactive),95.6% (inactive),104% (inactive),105%,103%
CCN(CC)S(=O)(=O)c1ccc(O)c(C(=O)OCC(=O)NC2CCCC2)c1,99.2% (inactive),97.9%,99.5%,98.2% (inactive),97.5%,97.3%,96.8% (inactive),102% (inactive),105% (inactive),103%,103%
COc1ccc(/C=C/C(=O)c2ccc(Cl)cc2)c(OC)c1,97.6% (inactive),98.9%,96.1%,104% (inactive),102%,106%,100% (inactive),90.2% (inactive),99.7% (inactive),99.1%,97.3%
O=[N+]([O-])/C=C/c1cn(Cc2ccccc2)c2ccccc12,103% (inactive),98.1%,98.2%,134% (inactive),131%,138%,102% (inactive),98.3% (inactive),96.5% (inactive),94.8%,91.2%
CCCc1[nH]nc2c1C(c1cccnc1)C(C#N)=C(N)O2 (stereo not drawn),98.6% (inactive),97.9%,99.2%,99.2% (inactive),97.6%,98.3%,96.2% (inactive),103% (inactive),101% (inactive),99.1%,99.7%
COc1ccc(-c2nnc(NC(=O)c3ccc(S(=O)(=O)N4COCC4(C)C)cc3)o2)cc1,96.5% (inactive),98.1%,94%,95.3% (inactive),92.9%,97.4%,103% (inactive),103% (inactive),98.6% (inactive),99.3%,98.2%
CC1=NOC(=O)/C1=C\c1ccc(-c2cc(Cl)ccc2Cl)o1,97.1% (inactive),93.9%,91.6%,195% (active),176%,186%,118% (inactive),100% (inactive),114% (inactive),121%,102%
COC(=O)c1cc(NC(=O)c2c(Cl)nc3sccn23)cc(C(=O)OC)c1,97% (inactive),98.6%,96.9%,92.8% (inactive),92.8%,92.9%,102% (inactive),90% (inactive),99.7% (inactive),101%,99.7%
O=C(O)Cn1cc(/C=C/[N+](=O)[O-])c2ccccc21,97.6% (inactive),98.4%,97.2%,102% (inactive),101%,100%,100% (inactive),93.9% (inactive),99.7% (inactive),99.1%,99.7%
Cc1cc(O)c(C(=O)/C=C/c2ccccc2O)c(=O)o1,101% (inactive),98.9%,101%,119% (inactive),109%,125%,105% (inactive),90.2% (inactive),89.8% (inactive),91.7%,86.7%
Cc1cc(NCCN2CCOCC2)n2ncc(-c3ccccc3)c2n1,99.6% (inactive),99.8%,99.4%,107% (inactive),110%,107%,103% (inactive),89.3% (inactive),103% (inactive),99.3%,104%
COc1ccc(NC2=C(Cl)C(=O)N(CCc3ccccc3)C2=O)cc1,98.7% (inactive),99.3%,99.2%,97.7% (inactive),99.3%,96.5%,104% (inactive),103% (inactive),102% (inactive),102%,103%
FC(F)(F)c1cc(-c2cccs2)nc2cc(-c3cccs3)nn12,103% (inactive),102%,102%,97% (inactive),97.5%,97.3%,103% (inactive),95.1% (inactive),93% (inactive),92%,94.4%

SMILES,GFP response vs DMSO [1],"GFP response vs DMSO [1, 6]","GFP response vs DMSO [1, 7]",GFP response relative to DMSO [2],"GFP response relative to DMSO [2, 8]","GFP response relative to DMSO [2, 9]",GFP response vs DMSO [3],"GFP response, % of DMSO [4]","GFP response, % of DMSO [5]","GFP response, % of DMSO [5, 6]","GFP response, % of DMSO [5, 7]"
C/C(CCC12CC3CC(CC(C3)C1)C2)=N\NC(N)=S,87.9% (inactive),84.6%,90.7%,133% (inactive),125%,135%,98.3% (inactive),96% (inactive),89.8% (inactive),88.1%,87.8%
Cc1cccc(Cn2cc(/C=C/[N+](=O)[O-])c3ccccc32)c1,106% (inactive),103%,98%,111% (inactive),107%,114%,103% (inactive),101% (inactive),97.3% (inactive),95.6%,93.2%
O=C(/C=C/c1ccc(O)cc1)c1ccc(O)cc1O,93.7% (inactive),92.9%,94.6%,96.7% (inactive),97.6%,96.1%,102% (inactive),109% (inactive),103% (inactive),103%,102%
Cc1cccn2c(=O)c(/C=C(\C#N)C(=O)NC3CCS(=O)(=O)C3)c(N3CC(C)OC(C)C3)nc12 (stereo not drawn),97.8% (inactive),99.4%,99.7%,92.8% (inactive),96%,92.9%,100% (inactive),104% (inactive),99.7% (inactive),103%,99.7%
Cc1cccc(NC(=O)c2nc(S(=O)(=O)Cc3ccccc3)ncc2Cl)c1,93.1% (inactive),92.7%,91.4%,136% (inactive),128%,137%,108% (inactive),116% (inactive),93.1% (inactive),88.7%,90.4%
CCOC(=O)c1sc(Nc2nc3c(OC)cccc3s2)nc1C,103% (inactive),77.4%,69%,97% (inactive),94.2%,92%,112% (inactive),106% (inactive),100% (inactive),90.2%,90.7%
CCCCOc1ccc(C(=O)N2CCN(c3ccc(N4CCOCC4)nn3)CC2)cc1,97.4% (inactive),99.1%,94.9%,97.9% (inactive),97.6%,97.2%,98.3% (inactive),97.2% (inactive),98.3% (inactive),101%,98.5%
COC(=O)C1CCN(C(=O)COC(=O)CCc2nc3ccccc3c(=O)[nH]2)CC1,98.8% (inactive),99.6%,99.8%,97.7% (inactive),97.9%,96.5%,99.5% (inactive),98% (inactive),99.3% (inactive),102%,95.6%
Cc1c(NC2=C(Cl)C(=O)N(c3ccccc3Cl)C2=O)c(=O)n(-c2ccccc2)n1C,94.7% (inactive),96.6%,95.6%,93.7% (inactive),96.6%,94.1%,96.6% (inactive),102% (inactive),110% (inactive),108%,110%
CCOC(=O)c1ccc(NC(=O)CCc2nc(-c3ccccc3Cl)no2)cc1,101% (inactive),100%,102%,103% (inactive),101%,103%,108% (inactive),97.5% (inactive),101% (inactive),102%,98%
CCCC(=O)Nc1ccc(NC(=O)c2cc3ccccc3o2)c(OC)c1,98.8% (inactive),98.4%,98%,98.2% (inactive),99.1%,98.4%,103% (inactive),102% (inactive),97.3% (inactive),99.2%,87%
O=C(c1ccccc1Br)N1CCN(c2ccccc2)CC1,104% (inactive),106%,105%,93.8% (inactive),92.5%,97.2%,109% (inactive),94.3% (inactive),93.9% (inactive),94.8%,94.4%
CCOc1cc(-c2noc(-c3cccnc3)n2)ccc1OC,95.8% (inactive),94.7%,95%,98.9% (inactive),99%,100%,103% (inactive),100% (inactive),106% (inactive),103%,106%
CC(=O)Oc1ccc(N2C(=O)C3C4C=CC(O4)C3C2=O)cc1 (stereo not drawn),98.2% (inactive),99.1%,98.9%,102% (inactive),101%,101%,107% (inactive),96.8% (inactive),99.7% (inactive),99.1%,99.7%
Fc1ccc(C2CC(c3ccccc3)n3ncnc3N2)cc1 (stereo not drawn),96.8% (inactive),95.3%,98%,93.8% (inactive),94.1%,97.2%,100% (inactive),94.3% (inactive),92.6% (inactive),94.8%,91.2%
O=C1Nc2ccc(Br)cc2/C1=C/C(=O)c1ccc2c(c1)OCO2,101% (inactive),99.4%,98.9%,125% (inactive),117%,130%,105% (inactive),94.5% (inactive),101% (inactive),101%,96.1%
